Assay outcomes: PubChem, several laboratories
Apaf1 inhib: inhibitors of human Apaf-1 apoptosome, primary screen, biochemical, DEVD-Rh110 fluorescence, uHTS; Apoptotic protease-activating factor 1 (Homo sapiens), O14727; reconstituted apoptosome caspase-3 activity; inhibition, % at 20 µM; hit rate 0.71% among 330,000; active = inhibition of at least 40% at 20 µM
Target sequence (O14727 whole entry, looked up): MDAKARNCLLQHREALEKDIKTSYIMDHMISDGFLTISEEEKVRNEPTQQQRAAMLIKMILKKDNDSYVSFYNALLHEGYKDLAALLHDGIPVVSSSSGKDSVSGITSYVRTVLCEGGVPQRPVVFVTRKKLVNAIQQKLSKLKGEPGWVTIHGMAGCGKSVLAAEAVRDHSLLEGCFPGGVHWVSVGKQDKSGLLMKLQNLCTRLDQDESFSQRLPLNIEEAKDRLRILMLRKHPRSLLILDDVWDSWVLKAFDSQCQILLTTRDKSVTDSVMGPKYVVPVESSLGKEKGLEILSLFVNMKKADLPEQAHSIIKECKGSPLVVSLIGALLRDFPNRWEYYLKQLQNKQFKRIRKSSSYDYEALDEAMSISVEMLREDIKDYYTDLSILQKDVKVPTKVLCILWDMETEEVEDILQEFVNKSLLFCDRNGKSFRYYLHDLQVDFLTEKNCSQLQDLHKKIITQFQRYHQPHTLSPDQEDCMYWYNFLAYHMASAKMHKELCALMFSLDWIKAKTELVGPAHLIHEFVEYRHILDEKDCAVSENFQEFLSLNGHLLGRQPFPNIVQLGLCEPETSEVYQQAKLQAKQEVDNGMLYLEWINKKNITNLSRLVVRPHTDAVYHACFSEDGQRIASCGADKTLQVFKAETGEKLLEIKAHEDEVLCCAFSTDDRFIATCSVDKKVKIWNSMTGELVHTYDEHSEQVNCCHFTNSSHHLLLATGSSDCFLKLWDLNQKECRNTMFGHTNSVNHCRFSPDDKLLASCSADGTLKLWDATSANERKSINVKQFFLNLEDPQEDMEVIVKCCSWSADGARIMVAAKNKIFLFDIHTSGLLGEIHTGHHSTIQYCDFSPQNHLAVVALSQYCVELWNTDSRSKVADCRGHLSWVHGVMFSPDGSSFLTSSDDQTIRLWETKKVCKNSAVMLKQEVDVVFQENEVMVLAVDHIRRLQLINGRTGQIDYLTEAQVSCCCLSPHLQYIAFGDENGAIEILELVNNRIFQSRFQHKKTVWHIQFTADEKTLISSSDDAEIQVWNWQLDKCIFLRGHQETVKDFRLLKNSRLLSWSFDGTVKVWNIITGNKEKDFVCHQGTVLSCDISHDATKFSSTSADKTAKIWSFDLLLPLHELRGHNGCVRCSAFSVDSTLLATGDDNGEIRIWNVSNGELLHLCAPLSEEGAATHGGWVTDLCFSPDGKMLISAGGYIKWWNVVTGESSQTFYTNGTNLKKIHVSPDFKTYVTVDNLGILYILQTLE
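System – cell-free apoptosome with Apaf-1, procaspase-3 and caspase-9 · Buffer or medium – pH 7.5 Hepes buffer with CHAPS, BSA, DTT · Also added – cytochrome c with DEVD-Rh110 · Times – 30 min compound preincubation, 50 min activation, room temperature · Technique – Rh110 fluorescence intensity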
iPSC survival up: enhancers of single-cell hiPSC survival, primary screen, ATPlite luminescence; 100% = ROCK inhibitor wells, 0% = DMSO; AID 602274, 2012; survival enhancement, % at 20 µM; hit rate 0.044% among 360,000; in the data active = survival enhancement above about 18%;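 also: cells exposed to compounds for 16 hours before the ATP read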
MIN6 prolif: inducers of MIN6 beta-cell proliferation, primary screen, ATP luminescence, uHTS; MIN6 cells proliferation, ATPlite luminescence, 48 h; cells starved in 0.2% serum; 100% = growth in 10% serum; proliferation, % at 10 µM; hit rate 0.29% among 330,000;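 active = compounds whose signal lies at least 3.5 SD above the mean of all wells on their plate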
MPTP block: mitochondrial permeability transition pore inhibitors, primary screen, biochemical, isolated mouse mitochondria, absorbance. Ca2+ swelling absorbance, 30 min. inhibition, % at 10 µM. hit rate 1.4% among 360,000. AID 602449, 2012;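 active = inhibition of 50% or more, scaled per plate between neutral and stimulator controls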
UBC13 polyUb: UBC13 polyubiquitin chain formation inhibitors, primary screen, biochemical, TR-FRET, uHTS; hit rate 0.47% among 330,000; AID 485273, 2010; inhibition, % at 20 µM; Ubiquitin-conjugating enzyme E2 N (Homo sapiens), P61088; in the data active = inhibition above about 45%, passing the limit was not always enough
Granule exo inh: LAMP-1 surface exposure blockers, TALL-104 cells – cell-based, flow cytometry, MLPCN library, primary screen. TALL-104 LAMP-1 surface exposure; cells stimulated with thapsigargin and PMA. inhibition, % at 10 µM. hit rate 0.66% among 360,000. AID 651702, 2012;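 active = inhibition above about 55%, limit read from the data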
Casp3 counter: CASP3 inhibitor validation, counterassay for project on UBE2N polyubiquitination blockers, biochemical, one dose. shares compounds with UBC13 polyUb. Recombinant caspase-3, Caspase-Glo 3/7 luminescence, 60 min. inhibition, % at 20 µM. hit rate 4% among 1,400. AID 488856, 2010;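 active = mean inhibition across replicates above about 26%, limit read from the data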
UBC13 conf: UBC13 polyubiquitination inhibitors, single-point retest, confirmation, biochemical, TR-FRET, single concentration | inhibition, % at 10 µM | hit rate 68% among 1,400 | shares compounds with UBC13 polyUb; in the data active = inhibition above about 45%
Apaf-1 inh conf: Apaf-1 inhibitors, single-dose retest, confirmation, biochemical, fluorescence, DEVD-Rh110, 20 µM | shares compounds with Apaf1 inhib | reconstituted apoptosome, caspase-3 DEVD-Rh110 fluorescence | inhibition, % at 20 µM | hit rate 25% among 1,800 | AID 504614, 2011;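 active = mean inhibition of at least 40% at 20 µM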
Rh110 quench: Rh110 fluorescence interference by putative Apaf-1 inhibitors, confirmation, artefact control for Apaf-1 inhibitor project, biochemical, 20 µM; shares compounds with Apaf1 inhib; quenched caspase reaction; activation (fluorescence interference), % at 20 µM; 1,800 tested, under 10 active; AID 504615, 2011;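 active = signal rise of 40% or more at 20 µM, treated as a fluorescence artifact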
Apaf1 inh interf: fluorescence interference of Apaf-1 inhibitor hits, dose response, artefact control for Apaf-1 inhibitor project. shares compounds with Apaf1 inhib. fluorescence interference counterscreen, Apaf-1 assay format. IC50, µM. 460 tested, under 10 active; call rule not given here
Of the large screens only hits and unclear results are named; the others gave an inactive call (follow-up assays come after a bar, where shown). Only some compounds are listed: those with a hit (about 3% of all), similar ones and a draw of the others.

C#CCOCCOCCOCCNc1nc(N2CCN(C(=O)CCCCCCCCCCNC(=O)[C@H](CCCCN)n3cc(C)nn3)CC2)nc(N2CCN(C(=O)CCCCCCCCCCNC(=O)[C@H](CCCN=C(N)N)n3cc(C[C@@H](C)CC)nn3)CC2)n1	Apaf1 inhib 74.5, UBC13 polyUb 122.6 (no result: iPSC survival up, MPTP block, Granule exo inh) | Casp3 counter inactive | UBC13 conf 127.3 | Apaf-1 inh conf 57.0 | Rh110 quench inactive | Apaf1 inh interf inactive
CCCCN(CC)S(=O)(=O)c1ccc(C(=O)N(CCCN(C)C)c2nc3cc(C)cc(C)c3s2)cc1	Apaf1 inhib 47, UBC13 polyUb 80 | Casp3 counter inactive | UBC13 conf 102 | Apaf-1 inh conf inactive | Rh110 quench inactive
COc1ccc2nc(C)cc(N/N=C/c3ccccc3)c2c1	Apaf1 inhib 50, UBC13 polyUb 53 | Casp3 counter inactive | UBC13 conf 49 | Apaf-1 inh conf inactive | Rh110 quench inactive
COc1ccc([C@H]2C[C@H](n3cc(C4CC4)nn3)[C@@H](O)CN2C(=O)C2CCCCC2)cc1	none (no result: Apaf1 inhib, MIN6 prolif, UBC13 polyUb)
CC(C)n1cnc2c(N(C)c3ccccc3)nc(N(CCN(C)C)Cc3ccccc3)nc21	Apaf1 inhib 44, UBC13 polyUb 57 | Casp3 counter inactive | UBC13 conf inactive | Apaf-1 inh conf inactive | Rh110 quench inactive
CCOc1cc(/C=C/C(=O)Nc2ccc(C(=O)NCCN(CC)CC)cc2)ccc1OCC(C)C	Apaf1 inhib 47, UBC13 polyUb 78 | Casp3 counter inactive | UBC13 conf 96 | Apaf-1 inh conf inactive | Rh110 quench inactive
c1ccc2c(C[C@@H]3CNCCN3CCC34CC5CC(CC(C5)C3)C4)cccc2c1	Apaf1 inhib 66, UBC13 polyUb 50 | Casp3 counter inactive | UBC13 conf 53 | Apaf-1 inh conf inactive | Rh110 quench inactive
C#CCOCCOCCOCCNc1nc(N2CCOCC2)nc(N2CCN(C(=O)CCCCCCCCCCNC(=O)[C@H]([C@@H](C)CC)n3cc(CCCCN=C(N)N)nn3)CC2)n1	Apaf1 inhib 60, UBC13 polyUb 77 | Casp3 counter inactive | UBC13 conf 70 | Apaf-1 inh conf inactive | Rh110 quench inactive
CCCCCc1cc(=O)oc2c(C(CCN3CCCC(C)C3)c3ccc(OC)cc3)c(OC)cc(OC)c12 (configuration not stated)	Apaf1 inhib 66, UBC13 polyUb 65 | Casp3 counter inactive | UBC13 conf 53 | Apaf-1 inh conf inactive | Rh110 quench inactive
CCCCCCCCCCCCCCCC[n+]1ccc(/C=N/O)cc1	Apaf1 inhib 80, UBC13 polyUb 91 | Casp3 counter inactive | UBC13 conf 88 | Apaf-1 inh conf 58 | Rh110 quench inactive | Apaf1 inh interf inactive
COc1ccc(-n2c(C)cc(/C=C3\SC(=S)NC3=O)c2C)cc1	none
CCCCCCCCCCCCCCCC[n+]1ccc(C(N)=O)cc1	Apaf1 inhib 73, UBC13 polyUb 89 | Casp3 counter inactive | UBC13 conf 99 | Apaf-1 inh conf 53 | Rh110 quench inactive | Apaf1 inh interf inactive
COC(=O)C[C@H]1CC[C@@H](NC(=O)Nc2ccc(C(F)(F)F)cc2)[C@@H](CO)O1	none (no result: Apaf1 inhib, iPSC survival up, MIN6 prolif, UBC13 polyUb)
O=C(C[C@H]1C=C[C@@H](NC(=O)c2ccncc2)[C@@H](CO)O1)NCC1CC1	none (no result: Apaf1 inhib, iPSC survival up, MIN6 prolif, UBC13 polyUb)
CCC(=O)Nc1nc(CC(=O)Nc2ccccc2OC)cs1	none
FC(F)(F)c1cc(CCN2CCNC[C@@H]2c2ccccc2)cc(C(F)(F)F)c1	Apaf1 inhib 61, UBC13 polyUb 66 | Casp3 counter inactive | UBC13 conf 62 | Apaf-1 inh conf inactive | Rh110 quench inactive
CCOC(=O)c1c(-c2ccccc2)csc1NC(=O)CSc1nc(C)cc(C)n1	none
CSCCC(NC(=O)COc1ccccc1)C(=O)N1CCC(C(N)=O)CC1 (configuration not stated)	Apaf1 inhib 64, UBC13 polyUb 68 | Casp3 counter inactive | UBC13 conf 86 | Apaf-1 inh conf inactive | Rh110 quench inactive
CCOC(=O)C1=C(c2ccccc2)NC(N)=NC1c1ccc(OCc2ccc(Cl)cc2)c(OC)c1 (configuration not stated)	Apaf1 inhib 58, UBC13 polyUb 49 | Casp3 counter inactive | UBC13 conf 87 | Apaf-1 inh conf 64 | Rh110 quench inactive | Apaf1 inh interf inactive
CC(=O)Nc1ccc(NS(=O)(=O)c2ccc(-c3cnc(C4CC4)o3)cc2)cc1	none
CCOc1cccc2sc(N(CCCN(C)C)C(=O)c3ccc(S(=O)(=O)N(C)Cc4ccccc4)cc3)nc12	Apaf1 inhib 62, UBC13 polyUb 76 | Casp3 counter inactive | UBC13 conf 111 | Apaf-1 inh conf inactive | Rh110 quench inactive
C[C@@H]1CN([C@H](C)CO)C(=O)Cc2cc(NS(=O)(=O)c3ccc(F)cc3)ccc2O[C@H]1CN(C)Cc1ccc(C(=O)O)cc1	none
C#CCOCCOCCOCCNc1nc(N2CCN(C(=O)CCCCCCCCCCNC(=O)[C@@H](CCC(=O)O)n3cc(CCCCCN)nn3)CC2)nc(N2CCN(C(=O)CCCCCCCCCCNC(=O)[C@H](CCCCN)n3cc(C[C@@H](C)CC)nn3)CC2)n1	Apaf1 inhib 71.7, UBC13 polyUb 120.2 | Casp3 counter inactive | UBC13 conf 124.2 | Apaf-1 inh conf 49.5 | Rh110 quench inactive | Apaf1 inh interf inactive
CCCCCCc1cc2cc(C(N)=O)c(=N)oc2cc1O	none (no result: iPSC survival up, MPTP block, Granule exo inh)
O=[N+]([O-])c1ccc(O)c2ncccc12	none
CCOc1ccc(NC(c2ccccc2)P(=O)(OC)OC)cc1 (configuration not stated)	none
COC(=O)C1=C(C)N(Cc2ccccc2)C(=NCc2cc(OC)c(OC)c(OC)c2)N[C@H]1CCc1ccccc1	Apaf1 inhib 48, UBC13 polyUb 47 | Casp3 counter inactive | UBC13 conf inactive | Apaf-1 inh conf inactive | Rh110 quench inactive
